Source: PubChem
Only some compounds are listed: those with a hit (about 0.59% of all), similar ones and a draw of the others.
OXTR potentiator = human OXTR potentiators, primary screen, fluorescence, CHO-OTR cells, Fluo-8 calcium. Oxytocin receptor (Homo sapiens), P30559. Fluo-8 calcium fluorescence, potentiator mode; 0% = oxytocin EC15, 100% = EC100. activation, % at 3 µM. actives 0.061% (n = 320,000). AID 2445, 2010;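 active means activation above that plate's cutoff, the mean activation of tested compounds plus 3 SD, cut at about 6.6% in these data, passing the limit was not always enough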
Target sequence (P30559 whole entry, looked up): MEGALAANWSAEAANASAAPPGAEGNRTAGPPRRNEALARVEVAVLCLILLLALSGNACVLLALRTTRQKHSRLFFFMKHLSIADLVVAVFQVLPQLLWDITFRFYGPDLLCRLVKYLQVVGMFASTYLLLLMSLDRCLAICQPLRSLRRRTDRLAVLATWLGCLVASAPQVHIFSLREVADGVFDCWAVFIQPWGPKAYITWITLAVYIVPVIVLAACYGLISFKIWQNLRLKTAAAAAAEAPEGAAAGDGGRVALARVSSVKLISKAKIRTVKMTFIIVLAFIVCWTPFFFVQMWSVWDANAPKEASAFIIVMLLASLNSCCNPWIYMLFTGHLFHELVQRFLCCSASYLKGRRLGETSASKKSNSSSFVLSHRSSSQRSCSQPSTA
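Material: human OTR in CHO cells. Compound: 3.0 µM, one dose. Timing: compound 6 min at room temperature before oxytocin, 100 s read. Evaluation: % activation of max/min ratio relative to oxytocin controls. Replication: single well per compound, singlicate. Signal: Fluo-8 calcium dye fluorescence.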
V1R ag counter = agonists of human V1a receptor, primary screen, counter-screen for OXTR agonist project, fluorescence, CHO-V1R cells | Fluo-8 calcium fluorescence, agonist mode; 0% DMSO, 100% 3 nM vasopressin | activation, % at 3 µM | actives 0.25% (n = 320,000) | AID 2797, 2010;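 active means activation above the mean activation of all tested compounds plus 3 SD, per screening run, cut at about 20% in these data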;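 further: signal is peak over basal fluorescence ratio across a 100 second FLIPR read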
TRPML3 ag = human TRPML3 channel agonists, primary screen, cell-based, HEK293 TRPML3-YFP, Fluo-8 calcium fluorescence, 3 µM. Mucolipin-3 (Homo sapiens), Q8TDD5. 100% = the carbachol control signal. activation, % at 3 µM. actives 0.29% (n = 220,000);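 active means activation above its plate's cutoff, the mean activation of the plate's test wells plus 3 SD, cut at about 12% in these data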
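system = HEK293 cells stably carrying human TRPML3-YFP | doses = one concentration, 3 µM nominal, 0.3% DMSO | timing = dye loading 1 h 37 °C then 30 min ambient, 125 s read | detection = Fluo-8 calcium dye fluorescence, ex 470-495, em 515-575 nm | benchmarks = high control carbachol 87 µM, low control DMSO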
OXTR ag = human OXTR agonists, primary screen, fluorescence, CHO-OTR cells, Fluo-8 calcium | Fluo-8 calcium fluorescence; normalized: DMSO 0%, oxytocin 100% | AID 2435, 2010 | actives 0.32% (n = 320,000) | activation, % at 3 µM | Oxytocin receptor (Homo sapiens), P30559;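 active means activation above the mean of all tested compounds plus 3 SD, cutoff set per screening run, cut at about 20% in these data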;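 further: peak over basal fluorescence ratio from a 100 s FLIPR kinetic read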
TRPN1 ag = zebrafish TRPN1 channel agonists, primary screen, cell-based, HEK293, calcium fluorescence; transient receptor potential cation channel N1 (TRPN1/NompC), Danio rerio; HEK293 zebrafish TRPN1-YFP, Fluo-8 calcium fluorescence; 100% = response to 87 µM carbachol; activation, % at 3 µM; actives 0.18% (n = 220,000); AID 1424, 2008;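 active means activation above its plate's cutoff, the mean activation of test wells on that plate plus 3 SD, cut at about 19% in these data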
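Control set: carbachol 87 µM as high control, DMSO as low control; system: HEK293 stable line with zebrafish TRPN1-YFP; read-out: % activation versus carbachol response; detection: intracellular calcium fluorescence with Fluo-8; doses: single test compound dose, 3 µM nominal, 0.3% DMSO; schedule: dye 1 h 37 °C plus 30 min RT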
OXTR ag confirm = human OXTR agonists, confirmation, fluorescence, CHO-OTR cells, triplicate; Fluo-8 calcium fluorescence, agonist; actives 20% (n = 390); activation, % at 3 µM; shares compounds with OXTR ag;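 active means mean activation above about 20% derived from the earlier single-dose screen, limit read from the data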;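 further: peak over minimum fluorescence ratio per well during a 100 second FLIPR read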
V1aR counter 3x = V1a receptor agonists, calcium signal, counter-screen for OXTR agonist project, triplicate, fluorescence, CHO-V1R cells. shares compounds with OXTR ag. Fluo-8 calcium fluorescence. activation, % at 3 µM. actives 10% (n = 390);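 active means mean activation over triplicate exceeds the hit threshold set in the earlier primary screen, cut at about 20% in these data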;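 further: peak over basal fluorescence ratio within a 100 second read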
OXTR pot confirm = human OXTR potentiators, confirmation, fluorescence, CHO-OTR cells, triplicate | shares compounds with OXTR potentiator | Fluo-8 calcium fluorescence, potentiation; scaled from low-dose to maximal oxytocin | activation, % at 3 µM | 180 tested, under 10 active | AID 434985, 2010;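 active means mean percent activation over triplicates above a cutoff set from solvent-only control plates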;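 further: compounds tested in the presence of an EC15 dose of oxytocin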
Of the large screens only hits and unclear results are named; the others gave an inactive call (follow-up assays come after a bar, where shown).

O=C(Nc1ccc([N+](=O)[O-])cc1Cl)c1cc(Cl)ccc1O	OXTR ag 21 (no result: TRPML3 ag, TRPN1 ag) | OXTR ag confirm inactive | V1aR counter 3x inactive
COc1ccc(NS(=O)(=O)c2ccc(N3CCOCC3)c(N)c2)cc1	OXTR ag 20 (no result: TRPML3 ag, TRPN1 ag) | OXTR ag confirm inactive | V1aR counter 3x inactive
CCC(=O)Nn1c(C2CCC2)nc2ccccc2c1=O	OXTR potentiator 13 (no result: TRPML3 ag, TRPN1 ag) | OXTR pot confirm inactive
O=C(NCc1ccccn1)c1ccc(Cl)c(S(=O)(=O)Nc2ccccc2C(=O)NCc2ccccn2)c1	OXTR potentiator 14 | OXTR pot confirm inactive
Cc1cc(C)nc(-n2nc(C)c(Sc3ccc(F)cc3)c2N)n1	OXTR potentiator 11 | OXTR pot confirm inactive
O=C(O)c1ccc2c3c(cccc13)C(=O)N(c1ccccc1)C2=O	none
COc1ccc(CC(=O)Nc2ccc(S(=O)(=O)N3CCN(C)CC3)cc2)cc1	none (no result: TRPML3 ag, TRPN1 ag)
O=C(CCc1ccccc1)N1CCN(S(=O)(=O)c2cccs2)CC1	OXTR potentiator 13 (no result: TRPML3 ag, TRPN1 ag) | OXTR pot confirm inactive
CCOc1ccc(C(C(=O)NC2CCCC2)N(Cc2ccccc2)C(=O)c2nsc(Cl)c2Cl)cc1 (centres undefined)	none
CCOc1ccc(C(=O)N2CCc3ccccc32)cc1	OXTR potentiator 12.2 (no result: TRPML3 ag, TRPN1 ag) | OXTR pot confirm inactive
O=C(Cn1ncc2ccccc21)N1CCc2ccccc21	OXTR potentiator 12.1 | OXTR pot confirm inactive
CCN(CC)c1ccc2cc(C(N)=O)c(=N)oc2c1	none
CCN1CCCC1CNCc1cc(OC)c(OC)c(OC)c1 (centres undefined)	OXTR potentiator 13 | OXTR pot confirm inactive
CCOC(=O)c1cc(C)sc1NC(=O)CN1CCN(C(=O)c2ccco2)CC1	OXTR ag 23.0 (no result: TRPML3 ag, TRPN1 ag) | OXTR ag confirm inactive | V1aR counter 3x inactive
Cc1onc(-c2ccccc2)c1C(=O)NCc1ccc2c(c1)OCO2	none
CCc1ccc(N2CC(C(=O)Nc3cccc(C(=O)NC4CC4)c3)CC2=O)cc1 (centres undefined)	none (no result: TRPML3 ag, TRPN1 ag)
O=C(O)c1cccc(NS(=O)(=O)c2cccc3nsnc23)c1	OXTR potentiator 10.0 | OXTR pot confirm inactive
CCc1ccc(Nc2n[n+](-c3ccccc3)c(-c3ccc(N(CC)CC)cc3)s2)cc1	OXTR ag 40 (no result: TRPML3 ag, TRPN1 ag) | OXTR ag confirm 71 | V1aR counter 3x 101
O=C(NC1CCCCC1)C1CCN(S(=O)(=O)c2cccc3cccnc23)CC1	OXTR potentiator 14 | OXTR pot confirm inactive
CC(C)(C)NC(=O)c1cc(C(C)(C)C)c(O)c(C(C)(C)C)c1	OXTR potentiator 10.4 | OXTR pot confirm inactive
COc1ncnc(OC)c1S(=O)(=O)Nc1ccc(C(F)(F)F)cc1	none (no result: TRPML3 ag, TRPN1 ag)
CCC(=O)NC(=S)NNC(=O)c1ccc(OC)cc1	none
COc1ccc(NS(=O)(=O)c2ccc(C(=O)NCC3(N4CCOCC4)CCCCC3)cc2)cc1	OXTR ag 23.8 (no result: TRPML3 ag, TRPN1 ag) | OXTR ag confirm inactive | V1aR counter 3x inactive
